Shown are actives, neighbours in structure and some others; about 2.8% of the full set was active somewhere.
SR-BI DiI inh = mouse SR-BI HDL lipid transfer inhibition; Q61009; ldlA[mSR-BI] CHO cells, DiI-HDL uptake fluorescence, 3 h; inhibition, % at 12.5 µM; 0.96% of 320,000 active; AID 488896;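 active = mean replicate inhibition of at least 70% and a set share of replicates each scoring 70 or more; inconclusive = meets just one of the two criteria; inactive = fails both criteria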
Target sequence (Q61009 whole entry, looked up): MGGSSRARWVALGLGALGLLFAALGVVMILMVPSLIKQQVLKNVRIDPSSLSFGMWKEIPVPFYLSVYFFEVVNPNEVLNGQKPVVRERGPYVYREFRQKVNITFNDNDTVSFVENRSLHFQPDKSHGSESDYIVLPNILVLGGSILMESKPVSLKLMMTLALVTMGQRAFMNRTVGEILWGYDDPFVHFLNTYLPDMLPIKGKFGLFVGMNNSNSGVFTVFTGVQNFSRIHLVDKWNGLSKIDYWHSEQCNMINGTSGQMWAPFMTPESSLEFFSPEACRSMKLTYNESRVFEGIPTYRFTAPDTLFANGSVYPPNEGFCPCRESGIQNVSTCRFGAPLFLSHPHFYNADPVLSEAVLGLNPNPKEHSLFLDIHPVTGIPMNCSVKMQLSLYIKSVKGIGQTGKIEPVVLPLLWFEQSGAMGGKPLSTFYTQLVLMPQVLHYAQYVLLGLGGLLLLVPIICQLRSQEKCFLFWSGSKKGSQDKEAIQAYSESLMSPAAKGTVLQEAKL
SR-BI DiI-HDL act = activators of SR-BI mediated HDL lipid uptake | CHO ldlA[mSR-BI] cells, DiI-HDL uptake fluorescence, 3 h; 100 = double the neutral-control signal | activation, % at 12.5 µM | 0.096% of 320,000 active | AID 504775;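 active = mean replicate activation of at least 60% and every replicate at or above 60%; inconclusive = mean or all-replicate condition met, but not both; inactive = mean below 60% and not all replicates reaching 60%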
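Material: SR-BI-overexpressing, LDLR-lacking CHO cells; schedule: compound exposure 3 h, 37 °C; reagent: DiI-labelled HDL at 10 µg/mL final; technique: bottom-read fluorescence, 550/595 nm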
CAL PDZ FP-1 = blocks peptide binding to human CAL PDZ domain. 0.02% of 330,000 active. purified CAL PDZ, TMR-peptide fluorescence polarization, 1 h. inhibition, % at 20 µM. AID 504414. Q9HD26;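 active = highest replicate inhibition of at least 40%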
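System: tagged CAL PDZ domain. Schedule: 1 h room-temperature incubation prior to read. Signal: fluorescence polarization (mP). Measure: percent inhibition from loss of millipolarization.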
CAL PDZ FP-2 = CAL PDZ (human) peptide binding inhibition. Q9HD26. purified CAL PDZ, TMR-peptide fluorescence polarization, 1 h. inhibition, % at 24.9 µM. 0.92% of 300,000 active. AID 602252;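 active = mean inhibition of at least 30% with at least half of replicates also reaching 30%; inconclusive = no clear call, values can overlap the other calls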
dFosB act-1 = activators of mouse delta FosB homodimer. purified delta FosB, TAMRA-CDK5 oligo fluorescence polarization; percent of positive-control signal above neutral wells. activation, % at 25 µM. 0.99% of 340,000 active. AID 493131;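 active = mean activation above about 17%, with every replicate also reaching it, limit read from the data, passing the limit was not always enough; inconclusive = only one of the two conditions met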
dFosB act-2 = enhances mouse delta FosB homodimer binding to DNA; shares compounds with dFosB act-1; purified delta FosB, TAMRA-CDK5 oligo fluorescence polarization; normalised: neutral wells 0, positive control 100; activation, % at 24.9 µM; 2,400 tested, under 10 active;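 active = highest replicate activation at or above 34% and every replicate reaching that threshold; inconclusive = meets only one of the two criteria; inactive = meets neither criterion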;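 also: higher polarization means more probe DNA bound by delta FosB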
Of the large screens only hits and unclear results are named; the others gave an inactive call (follow-up assays come after a bar, where shown).

Cc1cc(C)cc(NC(=O)CCc2nc3ccccc3[nH]2)c1	dFosB act-1 28 | dFosB act-2 inactive
CC(C)(C)c1ccc(C(=O)NNC(=O)c2ccc(Cl)cc2)cc1	none
CCCN(CC(=O)Nc1ccccc1C)C(=O)Cc1cccs1	none
CN(CC(=O)Nc1ccc(Cl)c(C(F)(F)F)c1)C(=O)c1cc(-c2ccncc2)nc2ccccc12	dFosB act-1 65.7 | dFosB act-2 inactive
O=C(Cn1nc(-c2ccccc2)ccc1=O)Nc1ccc(-n2cnnn2)cc1	SR-BI DiI-HDL act 116, dFosB act-1 58 | dFosB act-2 inactive
CCO[C@H]1OC(C(=O)NCc2ccccc2)=C[C@@H](C(C)(C)C)[C@@H]1CCCO	none
C1CC(=NN=C2CCSCC2)CCS1	none
O=C1CC(C(=O)Nc2ccc(Cl)cc2)S/C(=N\N=C\c2ccco2)N1 (stereo not drawn)	dFosB act-1 45 | dFosB act-2 inactive
Cc1cnc(NC(=O)c2ccc(-c3nc4ccccc4s3)o2)s1	none
COc1ccc(NC(=O)CCn2c(=O)c3cccn3c3ccccc32)cc1	none
O=C(Cc1ccc(-n2c(=O)c3sccc3n(CC(=O)Nc3ccccc3F)c2=O)cc1)NCc1ccco1	dFosB act-1 52 (no result: SR-BI DiI inh, SR-BI DiI-HDL act) | dFosB act-2 inactive
Cc1ccc(SCc2c(C(=O)N/N=C/c3ccc4c(c3)OCO4)nnn2-c2nonc2N)cc1	dFosB act-1 52 | dFosB act-2 inactive
COCCn1c(=O)[nH]c(=O)c2c1nc(-c1ccc(-c3ccc(Cl)cc3[N+](=O)[O-])o1)n2Cc1ccccc1	none
CC(=O)OCCN1CCN(C(=O)CN2C(=O)NC(c3ccccc3)(c3ccccc3)C2=O)CC1	none
O=C(CSc1nnc(-c2ccc(Br)cc2)o1)Nc1cccc2ccccc12	dFosB act-1 30 (no result: CAL PDZ FP-2) | dFosB act-2 inactive
COc1ccc(C(=O)CSc2nc(N)nc(SC)c2C#N)cc1	dFosB act-1 56 | dFosB act-2 inactive
O=C(Nc1cccc(O)c1)c1cc(-c2ccc3c(c2)OCO3)on1	CAL PDZ FP-2 60.3, dFosB act-1 32.5 | dFosB act-2 inactive
Cn1cc(/C=C(\C#N)C(=O)Nc2cccc([N+](=O)[O-])c2)c2ccccc21	dFosB act-1 45 (no result: CAL PDZ FP-2) | dFosB act-2 inactive
Cc1cccc(C)c1NC(=O)CN1CCN(CC(=O)NCC2(N3CCCCC3)CCCCC2)CC1	none
O=C(O)c1ccccc1C(=O)Nc1ccccc1	none
CCN(C(=O)CCS(=O)(=O)c1cccc2nonc12)c1ccc(F)cc1	none
Cc1ccc(-n2c(SCC(=O)NCc3ccco3)nc3sc(C)c(C)c3c2=O)cc1	dFosB act-1 31 | dFosB act-2 inactive
O=C(CNC(=O)c1ccco1)OCC(=O)c1ccc(Cl)cc1Cl	none
O=C(CSc1nnc(NC(=O)c2ccco2)s1)NC1CCCCC1	dFosB act-1 22 | dFosB act-2 inactive
Cc1cc(Br)c2c(c1)C1(OCCO1)C(=O)N2	none
Cc1cccc(-n2ncc(C(=O)NC3CCCC3)c2C2CCN(C(=O)OC(C)(C)C)CC2)c1	none
CCCNc1c(NS(=O)(=O)c2ccc(C3CCCCC3)cc2)c(=O)oc2ccccc12	dFosB act-1 82 | dFosB act-2 inactive
COc1ccc(/C=C(/Sc2nnc(-c3ccc(Cl)cc3)o2)C(=O)O)cc1	dFosB act-1 36 (no result: CAL PDZ FP-1) | dFosB act-2 inactive
Cc1c(Cc2ccc3c(c2)OCO3)sc(NC(=O)c2ccccc2)c1C(N)=O	dFosB act-1 39 (no result: CAL PDZ FP-2) | dFosB act-2 inactive
COc1ccccc1NC(=O)c1nnn(CC(=O)Nc2ccccc2)c1N	none
Cc1cc(C)cc(NC(=O)C2CCN(S(=O)(=O)c3ccc4[nH]c(=O)ccc4c3)CC2)c1	dFosB act-1 46.3 | dFosB act-2 inactive
CN(C)CCCN(C(=O)/C=C/c1cccs1)c1nc2ccc(F)cc2s1	none
Fc1ccc(-c2noc(-c3ccc4c(c3)CCO4)n2)cc1	dFosB act-1 27.7 (no result: CAL PDZ FP-2) | dFosB act-2 inactive
CC(OC(=O)c1cnccn1)C(=O)c1ccccc1 (stereo not drawn)	none
Cc1cc(NC(=O)CSc2nc3c(c(=O)n2-c2ccc(Br)cc2)SCC3)no1	dFosB act-1 42 | dFosB act-2 inactive
Cc1ccc(S(=O)(=O)Nc2cccc(-c3ccc4nncn4n3)c2)cc1	dFosB act-1 20 | dFosB act-2 inactive
COc1ccc(OC)c(S(=O)(=O)CC(O)COc2ccccc2Cl)c1 (stereo not drawn)	none
C=CCn1c(SCc2nc3ccccc3c(=O)[nH]2)nc2scc(C3CC3)c2c1=O	dFosB act-1 32.8 (no result: SR-BI DiI inh, SR-BI DiI-HDL act) | dFosB act-2 inactive
CCCCN(C)CCNC(=S)Nc1ccc2nc(N3CCN(CC)CC3)cc(C)c2c1	dFosB act-1 inconclusive
O=C(N/N=C/c1ccc(OC(=O)c2cccc(F)c2)cc1)c1cccnc1	dFosB act-1 93.7 (no result: SR-BI DiI inh, SR-BI DiI-HDL act) | dFosB act-2 inactive
COc1ccc(-c2nnc(SCC(=O)Nc3nncs3)o2)cc1	none
CCCCc1ncc(CN2CCC(n3nccc3NC(=O)C(OC)c3ccccc3)CC2)[nH]1 (stereo not drawn)	none
CC(=O)Nc1ccc(NC(=O)Cn2c(=O)n(-c3ccc(F)cc3)c(=O)c3oc4ccccc4c32)cc1	dFosB act-1 21 (no result: SR-BI DiI inh, SR-BI DiI-HDL act) | dFosB act-2 inactive
CC(=O)c1c(C)[nH]c(C(=O)OCC(=O)c2ccc3c(c2)NC(=O)CO3)c1C	CAL PDZ FP-2 81, dFosB act-1 30 | dFosB act-2 inactive
COc1ccc2[nH]c3c(=O)n(/N=C/c4ccc(OC)c(CN5CCCC5)c4)c(C)nc3c2c1	none
O=C1CNC(=S)N1c1nc(-c2ccccc2)cs1	none
NC(=O)c1ccc(NC(=O)Cn2c(=O)n(-c3ccccc3)c(=O)c3oc4ccccc4c32)cc1	none (no result: SR-BI DiI inh, SR-BI DiI-HDL act)
COCCN(C(=O)COc1ccccc1)c1nnc(-c2cccnc2)s1	dFosB act-1 32.4 (no result: CAL PDZ FP-1) | dFosB act-2 inactive
CCN(CC)S(=O)(=O)c1cccc(C(=O)Nc2nc3cc4c(cc3s2)OCCO4)c1	dFosB act-1 23 | dFosB act-2 inactive
CN(C)c1ccc(/C=N/N(CCC#N)C2=NS(=O)(=O)c3ccccc32)cc1	none
N#CCOC(=O)[C@H](Cc1ccccc1)N1C(=O)c2ccccc2C1=O	none
Cc1cccc(C)c1NS(=O)(=O)c1ccc(NC(=O)c2ccc(Cl)c([N+](=O)[O-])c2)cc1	dFosB act-1 39.6 | dFosB act-2 inactive
COc1cc(NC(=O)c2nn(C)c3c2CS(=O)(=O)c2ccccc2-3)cc(OC)c1	dFosB act-1 23 | dFosB act-2 inactive
Cc1ccc(COc2ccsc2C(=O)NNC(N)=S)cc1	dFosB act-1 28.5 | dFosB act-2 inactive
Cn1c(CNc2ccc(Cl)cc2)nc2ccccc21	none (no result: CAL PDZ FP-2)
O=c1c2c(O)cc(O)cc2oc2c(O)ccc(O[C@H]3O[C@@H](CO)[C@H](O)[C@@H](O)[C@@H]3O)c12	dFosB act-1 17 | dFosB act-2 inactive
CCOC(=O)c1c(CC(C)C)csc1NC(=O)COC(=O)c1cc(OC)c(OC)cc1[N+](=O)[O-]	none

Screening results deposited in PubChem by Broad Institute.
